# From PubChem BioAssay AID588392 (Broad Institute, 2011)
# Where “and” joins values, the source holds several entries; their conditions need not be identical. Identical values can stand only once.
# Molecular target: Scavenger receptor class B member 1 (Mus musculus) (UniProt Q61009)
# Experiment: inhibition of HDL lipid transfer via mSR-BI – ldlA[mSR-BI] CHO cells, powder samples, set 2, dose response (AID 588392)
# Details: DiI-HDL uptake fluorescence, 3 h
# Outline: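 Assay system: ldlA[mSR-BI] CHO cells, LDL receptor-deficient, overexpressing murine SR-BI. Probe or stimulus: DiI-labeled HDL, 10 µg/mL final. Doses: compounds delivered by pin transfer. Timing: cell plating overnight before assay, 3 h DiI-HDL uptake at 37 °C. Signal: cellular DiI fluorescence, excitation 550 nm, emission 595 nm, bottom read.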
# Scavenger receptor class B member 1 (Mus musculus), sequence (Q61009 whole entry, looked up): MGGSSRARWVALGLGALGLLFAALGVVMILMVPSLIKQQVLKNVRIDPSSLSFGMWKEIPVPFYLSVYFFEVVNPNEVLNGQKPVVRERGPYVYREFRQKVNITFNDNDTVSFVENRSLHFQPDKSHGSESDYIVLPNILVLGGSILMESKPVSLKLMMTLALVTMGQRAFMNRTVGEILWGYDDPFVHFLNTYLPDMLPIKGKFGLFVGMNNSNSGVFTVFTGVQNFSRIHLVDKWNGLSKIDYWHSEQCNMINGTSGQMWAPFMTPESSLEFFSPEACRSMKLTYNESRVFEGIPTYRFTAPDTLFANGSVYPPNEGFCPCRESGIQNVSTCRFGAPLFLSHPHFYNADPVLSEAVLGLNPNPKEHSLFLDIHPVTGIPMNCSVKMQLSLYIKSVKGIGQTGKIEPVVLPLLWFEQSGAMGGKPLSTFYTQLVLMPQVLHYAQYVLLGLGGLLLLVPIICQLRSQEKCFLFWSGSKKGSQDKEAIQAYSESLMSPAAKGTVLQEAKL
row,SMILES,AC50
1,CCC(=O)N1CCc2cc(-c3csc(NC(=O)c4cccc(OC)n4)n3)ccc21,528 nM
2,CCC(=O)N1CCc2cc(-c3csc(NC(=O)c4cc(OC)cc(OC)c4)n3)ccc21,4.33 nM
3,CC(C)C(=O)N1CCc2cc(-c3csc(NC(=O)c4ccco4)n3)ccc21,238 nM
4,CC(C(=O)NC1CCCC1)N(C(=O)Cn1nnc(-c2ccc3c(c2)OCO3)n1)C1CCCCC1 (centres undefined),24.3 nM
5,Cc1ccc(-c2nnn(CC(=O)N(C3CCCCC3)C(C)C(=O)NC3CCCC3)n2)cc1 (centres undefined),493 nM
6,CCCCCCC1CCC/C1=N\NC(N)=S (centres undefined),7.1 nM
7,CCC(=O)N1CCc2cc(-c3coc(NC(=O)c4ccco4)n3)ccc21,18900 nM
8,CCC(=O)N1CCc2cc(-c3cnc(NC(C)=O)[nH]3)ccc21,1700 nM
9,CCC(=O)N1CCc2cc(-c3csc(NC(=O)c4ccco4)n3)ccc21,53.7 nM
10,CCC(=O)N1CCc2cc(-c3csc(NC(=O)c4cccc(OC)c4)n3)ccc21,39.9 nM
11,CCC(=O)N1CCc2cc(-c3csc(NC(=O)c4cccc(OC(F)(F)F)c4)n3)ccc21,40.8 nM
12,COc1ccc(-c2cc(CC(=O)N(C3CCCCC3)C(C)C(=O)NC3CCCC3)no2)cc1OC (centres undefined),15.4 nM
13,CC(C(=O)NC1CCCC1)N(C(=O)Cn1nnc(-c2ccccc2F)n1)C1CCCCC1 (centres undefined),617 nM
14,CC(C(=O)NC1CCCC1)N(C(=O)Cn1nnc(-c2ccc(Cl)cc2)n1)C1CCCCC1 (centres undefined),275 nM
15,CCC(=O)N1CCc2cc(-c3cnc(NC(=O)c4ccco4)[nH]3)ccc21,10100 nM
16,COc1ccc(-c2nnn(CC(=O)N(C3CCCCC3)C(C)C(=O)NC3CCCC3)n2)cc1OC (centres undefined),72.5 nM
17,CC(C(=O)NC1CCCC1)N(C(=O)Cn1nnc(-c2ccc(F)cc2)n1)C1CCCCC1 (centres undefined),125 nM
18,COc1cccc(-c2nnn(CC(=O)N(C3CCCCC3)C(C)C(=O)NC3CCCC3)n2)c1 (centres undefined),180 nM
19,O=C(CN(C(=O)Cn1nnc(-c2ccc3c(c2)OCO3)n1)C1CCCCC1)NC1CCCC1,12.6 nM
20,O=C(Nc1nc(-c2ccc3c(c2)CCN3C(=O)C2CC2)cs1)c1ccco1,186 nM
21,COC(=O)N1CCc2cc(-c3csc(NC(=O)c4ccco4)n3)ccc21,6840 nM
22,C[C@@H]1CN([C@H](C)CO)C(=O)c2cc(NC(=O)Cc3cn(C)c4ccccc34)ccc2O[C@H]1CN(C)S(=O)(=O)c1ccc(Cl)cc1,81 nM and 268 nM
23,O=C(Nc1nc(-c2ccc3c(c2)CCN3)cs1)c1ccco1,44.7 nM
24,CC(C(=O)NC1CCCC1)N(C(=O)Cn1nnc(-c2ccccc2Cl)n1)C1CCCCC1 (centres undefined),3810 nM
25,CS(=O)(=O)N1CCc2cc(-c3csc(NC(=O)c4ccco4)n3)ccc21,386 nM
26,CCC(=O)N1CCc2cc(-c3coc(N)n3)ccc21,20000 nM
27,CC(C(=O)NC1CCCC1)N(C(=O)Cn1nnc(-c2cccc(F)c2)n1)C1CCCCC1 (centres undefined),379 nM
28,CCC(=O)N1CCc2cc(-c3csc(NC(=O)c4ccc(F)c(OC)c4)n3)ccc21,38 nM
29,COc1ccc(-c2nnn(CC(=O)N(CC(=O)NC3CCCC3)C3CCCCC3)n2)cc1OC,8.98 nM
